WT yeast gro inh – growth inhibition of WT yeast, mitochondrial fusion screen | mitochondrial fusion phenotypic screen, WT strain | actives 2.1% (n = 190,000) | inhibition, % at 10 µM; in the data active = inhibition above about 58%; tested in S. cerevisiae
b-catenin transl – alters nuclear translocation of beta-catenin in HeLa cells | immunofluorescence imaging | nuclear translocation activity, % at 5 µM | actives 0.3% (n = 190,000) | AID 1665;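 active = nuclear translocation activity above 50% at 5 µM, with a well cell count of 50 or more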;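 note: per-cell ratio of nuclear to cytoplasmic median beta-catenin stain intensity; plate controls were DMSO negative control for no effect and GSK-3 inhibitor IX positive control for full effect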
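test system = HeLa cells, endogenous beta-catenin | dosing = single 5 µM dose plus 0.02–20 µM confirmation series | times = compound treatment 24 h, 37°C, 5% CO2 | technique = beta-catenin immunofluorescence imaging with DAPI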
Pf gametocyte – kills late stage P. falciparum gametocytes; P. falciparum stage V gametocytes, ATP luminescence, 24 h; inhibition, % at 10.9 µM; actives 0.065% (n = 150,000); AID 743093;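 active = inhibition above the mean plus 3 SD of compounds within the control limits, set per campaign, cut at about 38% in these data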;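 note: 0% = DMSO wells and 100% = medium only without gametocytes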
Cl transport mod – modulators of human KCC2 chloride dependent transport; Q9H2X9; KCC2 cells, thallium flux FluoZin-2 fluorescence; B-score of Tl+ flux slope (higher = more flux/activation; lower = inhibition) at 10 µM; actives 2.2% (n = 190,000); AID 1456;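 active = thallium flux slope and its plate-corrected score both differing from the plate sample mean at a set confidence after two filtering rounds, in either direction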;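 note: slope of fluorescence scaled to starting intensity during 10 to 20 s after thallium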
MT stabilizer – stabilizes microtubules in HeLa cells. actives 0.83% (n = 200,000). % tubulin-high responders, % at 10 µM. AID 2205. HeLa tubulin immunostaining HCS, 24 h; share of cells brighter than vehicle mean+2SD;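 active = plate Z-score above 3 for both tubulin-high and condensed-nucleus cell shares, with cell loss under 80%, at 10 µM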;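 note: anti alpha tubulin signal scored within the nucleus-defined area of each cell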
Starred values were filed as active, the others as inactive. Most compounds without a hit are left out; they make up all but 4% or so of the library.

`C=CCSc1nc2ccccc2c(=O)n1Cc1ccccc1` gave WT yeast gro inh 24, b-catenin transl 0, Pf gametocyte 5, Cl transport mod 0.96 and MT stabilizer 2.
For CSc1ccc(OC2CCN(Cc3ccccc3)CC2)cc1 the results were WT yeast gro inh 63*, b-catenin transl 2, Pf gametocyte 5 and MT stabilizer 5.
`CC(C)(C)c1ccc(OCc2nc(-c3ccccn3)no2)c(Br)c1` gave WT yeast gro inh 80*, b-catenin transl -1, Cl transport mod 0.88 and MT stabilizer 1.
COc1ccc(N(C(=O)c2ccco2)S(=O)(=O)c2cccs2)cc1 was read as WT yeast gro inh 10, b-catenin transl -3, Cl transport mod -2.8* and MT stabilizer 3.
For COC(=O)[C@@H]1CCCN1C(=O)CCc1nnc(CCC2CCCCC2)o1 the results were WT yeast gro inh 11, b-catenin transl 1, Cl transport mod -2.4 and MT stabilizer 2.
Screening O=C(N/N=C/c1ccc2c(c1)OCO2)c1sc2cccc(Cl)c2c1Cl returned WT yeast gro inh 23, b-catenin transl 2, Pf gametocyte -6, Cl transport mod 0.48 and MT stabilizer 22*.
CCOC(=O)c1c(C)[nH]c(C2=NNC(=Nc3cccc(Cl)c3)SC2)c1C was read as WT yeast gro inh 63*, Cl transport mod -0.095 and MT stabilizer 2.
Screening O=C(Cc1cccs1)N/N=C/C(Br)=C/c1ccccc1 returned WT yeast gro inh -15, b-catenin transl 0, Pf gametocyte -13 and MT stabilizer 4.
Screening CN(C(=O)c1ccc(=O)n(Cc2ccc(Cl)cc2)c1)c1ccccc1 returned WT yeast gro inh 8, b-catenin transl -2, Pf gametocyte -5, Cl transport mod -0.66 and MT stabilizer 3.
Screening COc1ccc(/C=N/NC(=O)CCn2cnc(-c3ccccc3)c2-c2ccccc2)cc1OC returned WT yeast gro inh 17, b-catenin transl 46, Pf gametocyte 4, Cl transport mod -1.4 and MT stabilizer 22*.
Screening O=S(=O)(c1ccc(N=C2NN=C(c3cc(F)ccc3F)CS2)cc1)N1CCOCC1 returned WT yeast gro inh 31, b-catenin transl -1, Pf gametocyte -5, Cl transport mod -1.6 and MT stabilizer 5.
`O=C(N/N=C/C(Br)=C\c1ccccc1)c1n[nH]c2c1CCC2` gave WT yeast gro inh 40, Pf gametocyte 11, Cl transport mod -2.2 and MT stabilizer 15*.
COc1ccc2nc(-c3ccccc3)[nH]c2c1 was read as b-catenin transl 0, Pf gametocyte 6, Cl transport mod 1.4 and MT stabilizer 4.
For CN(C)S(=O)(=O)c1cccc(-n2sc3ccccc3c2=O)c1 the results were WT yeast gro inh 67*, b-catenin transl -2, Cl transport mod -0.64 and MT stabilizer 10.
Screening CCC(C(=O)OCC(=O)Nc1cc(Cl)cc(Cl)c1)c1ccccc1 (stereo unspecified) returned WT yeast gro inh 79*, b-catenin transl 4, Pf gametocyte 12 and MT stabilizer 3.
Screening O=C(CCSCCc1ccccn1)Nc1ccccn1 returned WT yeast gro inh -18, b-catenin transl -2, Cl transport mod 1.2 and MT stabilizer 3.
Screening COc1ccccc1C1CC(c2cccs2)=Nc2ccccc2S1 (stereo unspecified) returned WT yeast gro inh 0, b-catenin transl -5, Cl transport mod 0.66 and MT stabilizer 3.
COc1cc(C(=S)N2CCCC2)ccc1OCc1ccc(C)cc1 was read as Pf gametocyte 2.
CC(=O)N1N=C(c2cccs2)CC1c1cc2cc(C)ccc2nc1Cl (stereo unspecified) was read as b-catenin transl 0, Pf gametocyte -46 and Cl transport mod 0.96.
`CCn1c2ccccc2c2cc(NC(=O)c3cc(C)on3)ccc21` gave WT yeast gro inh 42, b-catenin transl -1, Pf gametocyte 2, Cl transport mod -0.16 and MT stabilizer 20*.
Screening O=C(N/N=C/c1cc(Br)c(Br)o1)c1cccnc1 returned WT yeast gro inh -4, b-catenin transl 7, Pf gametocyte 5, Cl transport mod 0.47 and MT stabilizer 2.
For CC1=NN(C(=O)COc2ccc(C)c(C)c2)C(O)(c2ccccc2)C1 (stereo unspecified) the results were WT yeast gro inh -1, b-catenin transl 0, Pf gametocyte -3, Cl transport mod 0.022 and MT stabilizer 4.
CCNc1ccc(C(=O)OCC)cc1NC(=O)c1cccc(N(C)C)c1 was read as WT yeast gro inh -3, b-catenin transl 26, Pf gametocyte 6, Cl transport mod 0.69 and MT stabilizer 38*.
`S=c1[nH]nc(CSc2nc3ccccc3s2)n1C1CCCCC1` gave WT yeast gro inh 17, b-catenin transl -2, Pf gametocyte 4, Cl transport mod 30* and MT stabilizer 2.
Screening O=C1C(Nc2ccccc2)=C/C(=N/S(=O)(=O)c2cccs2)c2ccccc21 returned WT yeast gro inh 99*, b-catenin transl 0, Cl transport mod 0.38 and MT stabilizer 30.
Cc1nn(-c2ccccc2)c2sc(C(=O)O)cc12 was read as WT yeast gro inh 7, Cl transport mod -1.3 and MT stabilizer 2.
For Cc1ccc(C(C(=O)NC(C)(C)C)N(Cc2ccccc2)C(=O)c2snc(C(N)=O)c2N)o1 (stereo unspecified) the results were WT yeast gro inh 11, b-catenin transl -4, Pf gametocyte -3, Cl transport mod -0.6 and MT stabilizer 1.
For O=C1CCC(/C=C/c2ccccc2)=NN1Cc1ccc(Cl)c(Cl)c1 the results were WT yeast gro inh 38, b-catenin transl -4, Pf gametocyte -1 and MT stabilizer 1.
`C=CCOC(=O)C1=C[C@@H](c2coc3ccccc3c2=O)C[C@@H](OCc2ccc(CO)cc2)O1` gave WT yeast gro inh 68*, b-catenin transl 0, Cl transport mod -0.14 and MT stabilizer 2.
Screening CC(C)C(C)(C#N)NC(=O)CSc1ncnc2sc(-c3ccccc3)cc12 (stereo unspecified) returned WT yeast gro inh 9, b-catenin transl 0, Cl transport mod -3.6* and MT stabilizer 2.
Screening CC1CCc2sc(C(=O)NN=C3CCC(c4ccccc4)CC3)cc2C1 (stereo unspecified) returned WT yeast gro inh -1, b-catenin transl 0, Cl transport mod 0.15 and MT stabilizer 4.
Screening Cc1[nH]n(-c2cccc(Cl)c2)c(=O)c1-c1ccccc1 returned WT yeast gro inh 20, b-catenin transl 2 and MT stabilizer 1.
Screening CSc1ccc(C(=O)C2CCCN(Cc3ccc(N4CCNC4=O)cc3)C2)cc1 (stereo unspecified) returned WT yeast gro inh 5, b-catenin transl 7, Pf gametocyte -3, Cl transport mod -0.71 and MT stabilizer 14*.
`O=c1[nH]ncc(N2CCN(C(c3ccccc3)c3ccccc3)CC2)c1Cl` gave WT yeast gro inh 69*, b-catenin transl -1, Pf gametocyte 7, Cl transport mod -0.22 and MT stabilizer 3.
CCC(C)c1ccc(NC(=O)COc2c(F)c(F)c(C(F)(F)F)c(F)c2F)cc1 (stereo unspecified) was read as WT yeast gro inh 70*, b-catenin transl -2, Pf gametocyte 12, Cl transport mod 0.37 and MT stabilizer 6.
For O=C(Nc1ccccc1N1CCCCC1)c1ccc(-c2ccc(Cl)cc2)o1 the results were WT yeast gro inh 7, b-catenin transl 64*, Cl transport mod 0.26 and MT stabilizer 29*.
